{"source": "ChEMBL document CHEMBL4765302", "about": "“Design, synthesis and biological evaluation of novel histone deacetylase1/2 (HDAC1/2) and cyclin-dependent Kinase2 (CDK2) dual inhibitors against malignant cancer” (Eur J Med Chem, 2020)", "key": {"[1]": {"tested_on": "HCT-116", "assay": "Antitumor activity against human HCT-116 cells xenografted in Balb/c mouse assessed as tumor growth inhibition at 50 mg/kg, ip administered for 21 days and measured on day 21 relative to control", "format": "functional", "conditions": "HCT-116, ip, 504 h, time 21 day, read-out: GI", "in_short": "(§1)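 HCT116 xenografts in BALB/c nude mice. Dosing started when tumours reached 100–300 mm³: intraperitoneal injection once daily for 21 days at 25, 50 or 100 mg/kg, versus blank. Body weight monitored. Tumour growth inhibition computed against blank.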"}, "[2]": {"assay": "Cmax in ICR mouse at 20 mg/kg, ip measured upto 24 hrs by LC-MS/MS analysis", "conditions": "in vivo"}, "[3]": {"tested_on": "HCT-116", "assay": "Antiproliferative activity against human HCT-116 cells assessed as reduction in cell growth at 8 uM incubated for 72 hrs by CCK-8 assay relative to control", "format": "functional"}, "[4]": {"tested_on": "HepG2", "assay": "Antiproliferative activity against human HepG2 cells assessed as reduction in cell growth at 2 uM incubated for 72 hrs by CCK-8 assay relative to control", "format": "functional"}, "[5]": {"tested_on": "A-375", "assay": "Antimigratory activity against human A-375 cells assessed as inhibition of migration at 0.5 uM incubated for 48 hrs by microscopic based wound healing test", "format": "functional, cell-based", "in_short": "(§2)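 Scratch (wound-healing) migration assay in A375 and H460 cells seeded in 12-well plates. Cells exposed to compound, CS055, roscovitine or DMSO blank for 48 h. At least two independent experiments.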"}, "[6]": {"tested_on": "HCT-116", "assay": "Antitumor activity against human HCT-116 cells xenografted in Balb/c mouse assessed as tumor growth inhibition at 100 mg/kg, ip administered for 21 days and measured on day 21 relative to control", "format": "functional", "conditions": "HCT-116, ip, 504 h, time 21 day, read-out: GI", "in_short": "as §1"}, "[7]": {"tested_on": "HeLa", "assay": "Induction of apoptosis in human HeLa cells assessed as necrotic cells at 1 uM incubated for 48 hrs by annexin V-FITC and PI staining based flow cytometry (reference value: 0.124 %)", "format": "functional"}, "[8]": {"tested_on": "HeLa", "assay": "Induction of apoptosis in human HeLa cells assessed as viable cells at 0.5 uM incubated for 48 hrs by annexin V-FITC and PI staining based flow cytometry (reference value: 98.5 %)", "format": "functional", "conditions": "read-out: Activity"}, "[9]": {"tested_on": "NCI-H460", "assay": "Induction of apoptosis in human NCI-H460 cells assessed as viable cells at 0.5 uM incubated for 48 hrs by annexin V-FITC and PI staining based flow cytometry (reference value: 90.4 %)", "format": "functional", "conditions": "read-out: Activity"}, "[10]": {"tested_on": "HeLa", "assay": "Cytotoxicity against human HeLa cells assessed as effect on cell morphology at 0.5 to 8 micromol incubated for 48 hrs by microscopic analysis", "format": "functional, cell-based", "conditions": "dose 0.5-8 µmol", "in_short": "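Five cancer cell lines treated with compound or DMSO (0.1 %) for 48 h. Morphology inspected by light microscopy at 10× objective.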"}, "[11]": {"tested_on": "NCI-H460", "assay": "Induction of cell cycle arrest in human NCI-H460 cells assessed as reduction in G0/G1 phase at 0.5 to 2 uM incubated for 24 hrs by PI staining based flow cytometry", "format": "functional", "conditions": "dose 0.5-2 µM", "in_short": "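Treatment at 2, 1 and 0.5 μM for 24 h, alongside CS055 and roscovitine, against a DMSO (0.1 %) blank. Cells then stained with propidium iodide and analyzed by flow cytometry.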"}, "[12]": {"tested_on": "NCI-H460", "assay": "Induction of apoptosis in human NCI-H460 cells assessed as necrotic cells incubated for 48 hrs by annexin V-FITC and PI staining based flow cytometry", "format": "functional, cell-based", "conditions": "dose 0.5-2 µM"}, "[13]": {"tested_on": "NCI-H460", "assay": "Antimigratory activity against human NCI-H460 cells assessed as inhibition of migration at 0.5 uM incubated for 48 hrs by microscopic based wound healing test", "format": "functional, cell-based", "in_short": "as §2"}, "[14]": {"assay": "MRT (0 to t) in ICR mouse at 4 mg/kg, iv measured upto 24 hrs by LC-MS/MS analysis", "format": "ADME, organism-based", "conditions": "in vivo"}, "[15]": {"tested_on": "HeLa", "assay": "Induction of apoptosis in human HeLa cells assessed as necrotic cells at 0.5 uM incubated for 48 hrs by annexin V-FITC and PI staining based flow cytometry (reference value: 0.124 %)", "format": "functional"}}, "note": "Activity calls are given as the source filed them. No cut-off for these calls is given here."}
{"smiles": "Cc1ccc(Nc2nc(Cl)nc3c2ncn3Cc2ccc(C(=O)Nc3ccccc3N)cc2)cc1", "values": [{"measurement": "inhibition in vivo at 50 mg/kg", "setting": "[1]", "result": 40, "unit": "%"}, {"measurement": "Cmax", "setting": "[2]", "result": 1360, "unit": "ng/mL"}, {"measurement": "inhibition at 8 µM", "setting": "[3]", "result": 81.5, "unit": "%"}, {"measurement": "inhibition at 2 µM", "setting": "[4]", "result": 76.2, "unit": "%"}, {"measurement": "inhibition", "setting": "[5]", "result": "Active"}, {"measurement": "inhibition in vivo at 100 mg/kg", "setting": "[6]", "result": 44, "unit": "%"}, {"measurement": "Activity", "setting": "[7]", "result": 0.363, "unit": "%"}, {"measurement": "viability at 0.5 µM", "setting": "[8]", "result": 89.9, "unit": "%"}, {"measurement": "viability at 0.5 µM", "setting": "[9]", "result": 88.7, "unit": "%"}, {"measurement": "Activity", "setting": "[10]", "result": "Active"}, {"measurement": "Activity", "setting": "[11]", "result": "Active"}, {"measurement": "Activity", "setting": "[12]", "result": "Dose-dependent effect"}, {"measurement": "inhibition", "setting": "[13]", "result": "Active"}, {"measurement": "MRT last at 24 h", "setting": "[14]", "result": 33.8, "unit": "min"}, {"measurement": "Activity", "setting": "[15]", "result": 0.31, "unit": "%"}]}
